# Activity calls are given as the source filed them. The calls are words filed in the database; no cut-off is given here.
# What was measured:
# Assay type in all cases: tissue-based
# [1] = molecular target: Prostaglandin F2-alpha receptor (Mus musculus) (UniProt P43117); assay: Antagonist activity at prostaglandin F2-alpha receptor in isolated Albino mouse ileum assessed as inhibition of acetylcholine-induced spasmogenic effect at 10^-4 M preincubated for 3 mins followed by acetylcholine challenge relative to control
# Method in brief: (§1)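 Mouse ileum came from female albinos (20-25 g) killed by cervical dislocation and was held under 200 mg tension in 37 °C baths for isotonic recording, with 30-min equilibration. A control acetylcholine contraction was obtained, then three washes. Compound was in contact for 3 min before acetylcholine challenge and contraction recording. After 5 min there were three washes and the control response was redetermined.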
# [2] = molecular target: Prostaglandin F2-alpha receptor (Mus musculus) (UniProt P43117); assay: Antagonist activity at prostaglandin F2-alpha receptor in isolated Albino mouse ileum assessed as inhibition of KCl-induced spasmogenic effect at 10^-4 M preincubated for 3 mins followed by KCl challenge relative to control
# Method in brief: (§2)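 Ileum sections were taken from female albino mice (20-25 g) killed by cervical dislocation and mounted in 37 °C baths under 200 mg tension, with isotonic contraction recording after a 30-min equilibration. A control contraction to KCl (54 mM bath) was followed by three washes. Compound was left on the tissue for 3 min, then KCl was re-added and the contraction recorded. After 5 min the tissue was washed three times and the control response repeated.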
# [3] = molecular target: Prostaglandin F2-alpha receptor (Mus musculus) (UniProt P43117); assay: Antagonist activity at prostaglandin F2-alpha receptor in isolated Albino mouse ileum assessed as inhibition of PGF2alpha-induced spasmogenic effect at 10^-4 M preincubated for 3 mins followed by PGF2alpha challenge relative to control
# Method in brief: (§3)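 This used female albino mouse ileum (20-25 g animals, killed by cervical dislocation), recorded isotonically under 200 mg tension at 37 °C after 30-min equilibration. A control PGF2α contraction was obtained and the bath washed three times. Compound was applied for 3 min before PGF2α challenge, and the contraction was recorded. Washing three times after 5 min was followed by a repeat PGF2α control response.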
# [4] = molecular target: Prostaglandin F2-alpha receptor (Mus musculus) (UniProt P43117); assay: Antagonist activity at prostaglandin F2-alpha receptor in isolated Albino mouse ileum assessed as inhibition of acetylcholine-induced spasmogenic effect at; method in brief: as §1
# [5] = molecular target: Prostaglandin F2-alpha receptor (Mus musculus) (UniProt P43117); assay: Antagonist activity at prostaglandin F2-alpha receptor in isolated Albino mouse ileum assessed as inhibition of KCl-induced spasmogenic effect at; method in brief: as §2
# [6] = molecular target: Prostaglandin F2-alpha receptor (Mus musculus) (UniProt P43117); assay: Antagonist activity at prostaglandin F2-alpha receptor in isolated Albino mouse ileum assessed as inhibition of PGF2alpha-induced spasmogenic effect at; method in brief: as §3
# [7] = molecular target: Prostaglandin F2-alpha receptor (Mus musculus) (UniProt P43117); assay: Antagonist activity at prostaglandin F2-alpha receptor in isolated Albino mouse ileum assessed as inhibition of PGF2alpha-induced spasmogenic effect preincubated for 3 mins followed by PGF2alpha challenge followed by compound washout; method in brief: as §3
# [8] = molecular target: Prostaglandin F2-alpha receptor (Mus musculus) (UniProt P43117); assay: Antagonist activity at prostaglandin F2-alpha receptor in isolated Albino mouse ileum assessed as inhibition of acetylcholine-induced spasmogenic effect preincubated for 3 mins followed by acetylcholine challenge followed by compound washout; method in brief: as §1
# [9] = molecular target: Prostaglandin F2-alpha receptor (Mus musculus) (UniProt P43117); assay: Antagonist activity at prostaglandin F2-alpha receptor in isolated Albino mouse ileum assessed as inhibition of KCl-induced spasmogenic effect preincubated for 3 mins followed by KCl challenge followed by compound washout; method in brief: as §2
# [10] = molecular target: Prostaglandin F2-alpha receptor (Mus musculus) (UniProt P43117); assay: Antagonist activity at prostaglandin F2-alpha receptor in isolated Albino mouse ileum assessed as inhibition of acetylcholine-induced spasmogenic effect at 10^-3 M preincubated for 3 mins followed by acetylcholine challenge relative to control; method in brief: as §1
# [11] = molecular target: Prostaglandin F2-alpha receptor (Mus musculus) (UniProt P43117); assay: Antagonist activity at prostaglandin F2-alpha receptor in isolated Albino mouse ileum assessed as inhibition of KCl-induced spasmogenic effect at 10^-3 M preincubated for 3 mins followed by KCl challenge relative to control; method in brief: as §2
# [12] = molecular target: Prostaglandin F2-alpha receptor (Mus musculus) (UniProt P43117); assay: Antagonist activity at prostaglandin F2-alpha receptor in isolated Albino mouse ileum assessed as inhibition of PGF2alpha-induced spasmogenic effect at 10^-3 M preincubated for 3 mins followed by PGF2alpha challenge relative to control; method in brief: as §3
# [13] = molecular target: Prostaglandin F2-alpha receptor (Mus musculus) (UniProt P43117); assay: Antagonist activity at prostaglandin F2-alpha receptor in isolated Albino mouse ileum assessed as inhibition of PGF2alpha-induced spasmogenic effect at 5X10'-5 M preincubated for 3 mins followed by PGF2alpha challenge relative to control; method in brief: as §3
# [14] = molecular target: Prostaglandin F2-alpha receptor (Mus musculus) (UniProt P43117); assay: Antagonist activity at prostaglandin F2-alpha receptor in isolated Albino mouse ileum assessed as inhibition of KCl-induced spasmogenic effect at 5X10'-5 M preincubated for 3 mins followed by KCl challenge relative to control; method in brief: as §2
# [15] = molecular target: Prostaglandin F2-alpha receptor (Mus musculus) (UniProt P43117); assay: Antagonist activity at prostaglandin F2-alpha receptor in isolated Albino mouse ileum assessed as inhibition of acetylcholine-induced spasmogenic effect at 5X10'-5 M preincubated for 3 mins followed by acetylcholine challenge relative to control; method in brief: as §1
# [16] = molecular target: Prostaglandin F2-alpha receptor (Mus musculus) (UniProt P43117); assay: Antagonist activity at prostaglandin F2-alpha receptor in isolated Albino mouse ileum assessed as inhibition of PGF2alpha-induced spasmogenic effect at 3X10'-5 M preincubated for 3 mins followed by PGF2alpha challenge relative to control; method in brief: as §3
# [17] = molecular target: Prostaglandin F2-alpha receptor (Mus musculus) (UniProt P43117); assay: Antagonist activity at prostaglandin F2-alpha receptor in isolated Albino mouse ileum assessed as inhibition of acetylcholine-induced spasmogenic effect at 3X10'-5 M preincubated for 3 mins followed by acetylcholine challenge relative to control; method in brief: as §1
# [18] = molecular target: Prostaglandin F2-alpha receptor (Mus musculus) (UniProt P43117); assay: Antagonist activity at prostaglandin F2-alpha receptor in isolated Albino mouse ileum assessed as inhibition of KCl-induced spasmogenic effect at 3X10'-5 M preincubated for 3 mins followed by KCl challenge relative to control; method in brief: as §2
# Sequence of Prostaglandin F2-alpha receptor (Mus musculus) (P43117 whole entry): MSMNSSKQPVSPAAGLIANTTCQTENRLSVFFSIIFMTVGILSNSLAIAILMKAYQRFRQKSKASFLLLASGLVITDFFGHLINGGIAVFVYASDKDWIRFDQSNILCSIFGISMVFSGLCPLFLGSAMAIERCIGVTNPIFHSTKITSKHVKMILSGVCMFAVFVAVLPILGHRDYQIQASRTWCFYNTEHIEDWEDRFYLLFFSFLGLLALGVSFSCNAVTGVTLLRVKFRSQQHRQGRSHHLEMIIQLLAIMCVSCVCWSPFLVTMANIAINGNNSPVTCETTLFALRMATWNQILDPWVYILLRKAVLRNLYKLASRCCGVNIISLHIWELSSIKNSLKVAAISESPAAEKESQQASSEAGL
SMILES,inhibition [1],inhibition [2],inhibition [3],inhibition [4],inhibition [5],inhibition [6],inhibition [7],inhibition [8],inhibition [9],inhibition [10],inhibition [11],inhibition [12],inhibition [13],inhibition [14],inhibition [15],inhibition [16],inhibition [17],inhibition [18]
CCCC1(CCC(=O)O)Cc2cc3c(cc2C1=O)OCO3 (centres undefined),inactive,inactive,20%,inactive,inactive,inactive,inactive,inactive,inactive,Active,Active,Active,–,–,–,–,–,–
CCCC1(CCC(=O)O)Cc2cc3c(cc2C1)OCO3,inactive,inactive,20%,inactive,inactive,inactive,inactive,inactive,inactive,Active,Active,Active,–,–,–,–,–,–
CCCC1(CCC(=O)O)Cc2ccc(OC)cc2C1=O (centres undefined),inactive,inactive,20%,inactive,inactive,inactive,inactive,inactive,inactive,Active,Active,Active,–,–,–,–,–,–
CCCC1(CCC(=O)O)Cc2cc(OCc3ccccc3)c(OCc3ccccc3)cc2C1=O (centres undefined),70%,70%,Active,Active,Active,Active,inactive,inactive,inactive,Active,Active,Active,90%,50%,35%,80%,< 20%,40%

# Reference: ChEMBL document CHEMBL3244074, “2-Indanpropionic acids: structural leads for prostaglandin F2alpha antagonist development” (J Med Chem, 1979)
